Measurements of several laboratories.
Each line is one published result; the experiments were not run side by side.
Effect on: enzyme activity
Action: inhibitor
INSR: Insulin receptor (INSR, Homo sapiens, UniProt P06213)
INSR phosphorylated: Insulin receptor, phosphorylated (INSR, Homo sapiens, UniProt P06213)

CCN(CC)c1ccc(C2=NNC(=O)CC2C)cc1[N+](=O)[O-] (stereo not drawn) — remaining activity (INSR; 10 µM): 94%
Nc1nc(NC2CCCCC2)sc1C(=O)c1ccccc1 — remaining activity (INSR; 10 µM): 75%
CCCOc1ccc(OC)c(F)c1C(=O)c1ccc(C(=O)N[C@@H]2CNC[C@H]2NC(=O)c2ccc3[nH]ncc3c2)cc1 — remaining activity (INSR; 10 µM): 101%
Oc1cccc(-c2nc(N3CCOCC3)c3oc4ncccc4c3n2)c1 — remaining activity (INSR; 10 µM): 80%
Cc1sc(C(=O)NC2COC2)cc1-n1cc(NC(=O)Nc2c(F)cccc2Cl)cn1 — remaining activity (INSR; 10 µM): 85.5%
Cc1ccc(NC(=O)c2ccc(C)c(C(F)(F)F)c2)cc1C#Cc1nn(C2CCC(O)CC2)c2ncnc(N)c12 (stereo not drawn) — remaining activity (INSR phosphorylated; 10 µM): 89%
Cc1cnc(NC2CCOCC2)nc1-n1cnc(C(=O)NC(CN)c2cc(F)cc(Cl)c2)c1 (stereo not drawn) — remaining activity (INSR; radiometric; 1 µM): 103%
COc1cc(Cl)c(C(=O)N[C@@H](CN[C@H]2CC[C@@H](N)CC2)Cc2ccc(C#N)cc2)cc1-c1ccc(CN[C@H](C)c2ccc(C)cc2)o1 — remaining activity (INSR phosphorylated; 1 µM): 100%
CC(C)(C)c1nc2c(s1)c1nc(N)ncc1c1ccc(NS(=O)(=O)c3c(F)cccc3F)c(F)c12 — remaining activity (INSR; radiometric; 1 µM): 112%
COc1cc(Nc2cnc(C#N)c(O[C@H](C)CN(C)C)n2)ncc1-c1cnn(C)c1 — remaining activity (INSR; radiometric; 1 µM): 98%
CC(C)(C)C(=O)c1sc(NC2CCCCC2)nc1N — remaining activity (INSR; 10 µM): 93%
Cc1[nH]c(/C=C2\C(=O)Nc3ccc(F)cc32)c(C)c1C(=O)N[C@H]1CCN(C(=O)N(C)C)C1 — remaining activity (INSR; 1 µM): 87%
